Laboratory results as given in ChEMBL document CHEMBL2057137, “Lead optimization studies on FimH antagonists: discovery of potent and orally bioavailable ortho-substituted biphenyl mannosides” (J Med Chem, 2012).

Experiments:
Escherichia coli [1] = assay: Inhibition of Escherichia coli FimH-mediated hemagglutinination of human red blood cells assessed as drug level required for > 90% inhibition of hemagglutinination after 30 mins by hemagglutinination inhibition assay
[2] = Binding affinity to biotinylated Escherichia coli FimH-lectin domain after 30 mins by biolayer interferometry method
Method in brief: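 FimH lectin domain biotinylated 1:1, loaded at 50μg/ml in HBS (20mM HEPES pH 7.5, 150mM NaCl) onto streptavidin tips, biocytin-blocked. Compound applied as 7 twofold dilutions in HBS for 10 min association, then 30 min dissociation, 30°C with shaking. Referenced to biocytin-blocked pins for drift and nonspecific binding. Kd from global kinetic fitting.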

Escherichia coli [3] = assay: Binding affinity to […] Escherichia coli FimH-lectine domain assessed as melting temperature at 100 uM by differential scanning fluorometric assay
Method in brief: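 Untagged FimH lectin domain (residues 1–158 of UPEC J96 FimH), 5 µg in a 50 µl reaction of HBS (20mM HEPES pH 7.5, 150mM NaCl). Compound at 100µM final, diluted from DMSO stocks, with SYPRO Orange at 5X final. Controls were FimH alone plus 0.2% DMSO. Melt curve ran from 20–90°C in 0.5 °C steps of 15 s each, with fluorescence read on the HEX channel.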

[4] = Effective permeability of the compound by PAMPA assay; type: ADME; set-up: unit not given here
Escherichia coli [5] = assay: Antibacterial activity against Escherichia coli K-12 ATCC 25404 assessed as inhibition of biofilm formation after 2 hrs by confocal laser microscopic analysis; type: functional, organism-based; details: Escherichia coli, K-12 ATCC 25404, 2 h
Mus musculus = assay: Ratio of drug uptake in mouse urine to plasma at 50 mg/kg, po measured after 6 hrs; details: in vivo
[6] = Drug level in mouse urine at 50 mg/kg, po measured after 6 hrs; type: ADME, organism-based; set-up: dose 50 mg/kg, route oral; details: read-out: Drug uptake
Method in brief: (§1)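 Oral dosing in mice at 50 mg/kg. Plasma and urine sampled at 30 min and 1, 2, 3, 4, 6 h after dosing. Compound quantified by LC-MS/MS in selected reaction monitoring mode.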

[7] = Plasma concentration in mouse at 50 mg/kg, po measured after 6 hrs; type: ADME, organism-based; set-up: dose 50 mg/kg, route oral; method in brief: as §1

SMILES	EC>90 (Escherichia coli [1]) [µM]	Kd [2] [nM]	Tm (Escherichia coli [3]) [°C]	other results
O=c1[nH]ccc2ccc(-c3ccc(O[C@H]4O[C@H](CO)[C@@H](O)[C@H](O)[C@@H]4O)cc3)cc12	0.1	–	–	–
O=C(Nc1ccncc1)c1cccc(-c2ccc(O[C@H]3O[C@H](CO)[C@@H](O)[C@H](O)[C@@H]3O)cc2)c1	0.25	–	–	–
COc1cccc(-c2ccc(O[C@H]3O[C@H](CO)[C@@H](O)[C@H](O)[C@@H]3O)cc2)c1	–	1.25	71.8	–
COc1ccccc1-c1ccc(O[C@H]2O[C@H](CO)[C@@H](O)[C@H](O)[C@@H]2O)cc1	–	–	70.7	–
COC(=O)c1cccc(-c2ccc(O[C@H]3O[C@H](CO)[C@@H](O)[C@H](O)[C@@H]3O)c(C(F)(F)F)c2)c1	0.03	–	–	log Pe [4]: -3.91; IC50 (Escherichia coli [5]): 170 nM
CNC(=O)c1cc(C(=O)NC)cc(-c2ccc(O[C@H]3O[C@H](CO)[C@@H](O)[C@H](O)[C@@H]3O)c(C)c2)c1	0.016	–	75.8	log Pe [4]: -8.46; IC50 (Escherichia coli [5]): 73 nM; Ratio (Mus musculus): 10
OCc1cccc(-c2ccc(O[C@H]3O[C@H](CO)[C@@H](O)[C@H](O)[C@@H]3O)cc2)c1	–	2.61	71.2	–
COC(=O)c1cccc(-c2ccc(O[C@H]3O[C@H](CO)[C@@H](O)[C@H](O)[C@@H]3O)c(C)c2)c1	0.12	–	–	IC50 (Escherichia coli [5]): 330 nM
COC(=O)c1cccc(-c2ccc(O[C@H]3O[C@H](CO)[C@@H](O)[C@H](O)[C@@H]3O)c(F)c2)c1	0.75	–	–	–
COC(=O)c1cncc(-c2ccc(O[C@H]3O[C@H](CO)[C@@H](O)[C@H](O)[C@@H]3O)cc2)c1	0.19	–	–	–
COC(=O)c1cccc(-c2ccc(O[C@H]3O[C@H](CO)[C@@H](O)[C@H](O)[C@@H]3O)cc2C(=O)OC)c1	1	–	–	log Pe [4]: -4.08
OC[C@H]1O[C@H](Oc2ccc(-c3ccccc3)cc2)[C@@H](O)[C@@H](O)[C@@H]1O	–	3	71.2	–
COC(=O)c1ccc(-c2ccc(O[C@H]3O[C@H](CO)[C@@H](O)[C@H](O)[C@@H]3O)cc2)cc1	–	3.99	–	–
COC(=O)c1cccc(-c2ccc(O[C@H]3O[C@H](CO)[C@@H](O)[C@H](O)[C@@H]3O)c(Cl)c2)c1	0.03	–	–	log Pe [4]: -4.29; IC50 (Escherichia coli [5]): 260 nM
O=C(NCCO)c1cccc(-c2ccc(O[C@H]3O[C@H](CO)[C@@H](O)[C@H](O)[C@@H]3O)cc2)c1	0.5	–	–	–
NC(=O)Nc1csc(-c2ccc(O[C@H]3O[C@H](CO)[C@@H](O)[C@H](O)[C@@H]3O)cc2)c1	1	–	–	–
CNC(=O)c1cc(C(=O)NC)cc(-c2ccc(O[C@H]3O[C@H](CO)[C@@H](O)[C@H](O)[C@@H]3O)c(C(F)(F)F)c2)c1	0.008	–	76.2	log Pe [4]: -6.27; IC50 (Escherichia coli [5]): 43 nM; concentration at 6 h [6]: 890 nM; concentration at 6 h [7]: 40 nM; Ratio (Mus musculus): 10
COC(=O)c1ccc(-c2ccc(O[C@H]3O[C@H](CO)[C@@H](O)[C@H](O)[C@@H]3O)cc2)s1	1	–	–	–
COC(=O)c1cccc(-c2ccc(O[C@H]3O[C@H](CO)[C@@H](O)[C@H](O)[C@@H]3O)c(OC)c2)c1	0.19	–	–	IC50 (Escherichia coli [5]): 890 nM
COC(=O)c1cccc(O[C@H]2O[C@H](CO)[C@@H](O)[C@H](O)[C@@H]2O)c1	–	–	70.8	–
CNC(=O)c1cccc(-c2ccc(O[C@H]3O[C@H](CO)[C@@H](O)[C@H](O)[C@@H]3O)cc2)c1	0.5	–	73.4	IC50 (Escherichia coli [5]): 1350 nM
O=C(c1cccc(-c2ccc(O[C@H]3O[C@H](CO)[C@@H](O)[C@H](O)[C@@H]3O)cc2)c1)N1CCNCC1	4	–	–	–
OC[C@H]1O[C@H](OCc2ccccc2)[C@@H](O)[C@@H](O)[C@@H]1O	–	43.7	–	–
CS(=O)(=O)Nc1cccc(-c2ccc(O[C@H]3O[C@H](CO)[C@@H](O)[C@H](O)[C@@H]3O)cc2)c1	–	2	70.9	–

SMILES	EC>90 (Escherichia coli [1]) [µM]	Kd [2] [nM]	Tm (Escherichia coli [3]) [°C]	other results
CNC(=O)c1cccc(-c2ccc(O[C@H]3O[C@H](CO)[C@@H](O)[C@H](O)[C@@H]3O)c(Cl)c2)c1	0.12	–	–	IC50 (Escherichia coli [5]): 520 nM; Ratio (Mus musculus): 10
NC(=O)c1cccc(-c2ccc(O[C@H]3O[C@H](CO)[C@@H](O)[C@H](O)[C@@H]3O)cc2)c1	–	1	71.7	–
COC(=O)c1csc(-c2ccc(O[C@H]3O[C@H](CO)[C@@H](O)[C@H](O)[C@@H]3O)cc2)c1	2	–	–	–
O=C(O)c1cc(C(=O)O)cc(-c2ccc(O[C@H]3O[C@H](CO)[C@@H](O)[C@H](O)[C@@H]3O)cc2)c1	–	14.5	72.4	–
NCCNC(=O)c1cccc(-c2ccc(O[C@H]3O[C@H](CO)[C@@H](O)[C@H](O)[C@@H]3O)cc2)c1	3	–	–	–
COC(=O)c1cc(O[C@H]2O[C@H](CO)[C@@H](O)[C@H](O)[C@@H]2O)cc(C(=O)OC)c1	–	3.45	73.2	–
COC(=O)c1sc(-c2ccc(O[C@H]3O[C@H](CO)[C@@H](O)[C@H](O)[C@@H]3O)cc2)cc1NC(N)=O	0.02	–	–	–
COC(=O)c1cc(C(=O)OC)cc(-c2ccc(O[C@H]3O[C@H](CO)[C@@H](O)[C@H](O)[C@@H]3O)cc2)c1	–	–	72.5	–
OC[C@H]1O[C@H](Oc2ccc(-c3ccc4ccncc4c3)cc2)[C@@H](O)[C@@H](O)[C@@H]1O	0.75	–	–	–
CNC(=O)c1cccc(-c2ccc(O[C@H]3O[C@H](CO)[C@@H](O)[C@H](O)[C@@H]3O)c(C(F)(F)F)c2)c1	0.03	–	72.3	IC50 (Escherichia coli [5]): 130 nM; Ratio (Mus musculus): 10
CNS(=O)(=O)c1cccc(-c2ccc(O[C@H]3O[C@H](CO)[C@@H](O)[C@H](O)[C@@H]3O)cc2)c1	–	0.49	72	–
CNC(=O)c1cccc(-c2ccc(O[C@H]3O[C@H](CO)[C@@H](O)[C@H](O)[C@@H]3O)c(C)c2)c1	0.06	–	74.5	log Pe [4]: -3.89; IC50 (Escherichia coli [5]): 160 nM; concentration at 6 h [6]: 4370 nM; concentration at 6 h [7]: 100 nM; Ratio (Mus musculus): 10
OC[C@H]1O[C@H](Oc2ccc(-c3ccc4ncncc4c3)cc2)[C@@H](O)[C@@H](O)[C@@H]1O	0.38	–	–	–
OC[C@H]1O[C@H](Oc2ccccc2)[C@@H](O)[C@@H](O)[C@@H]1O	30	–	68.9	–
COC(=O)c1cccc(-c2ccc(O[C@H]3O[C@H](CO)[C@@H](O)[C@H](O)[C@@H]3O)cc2)c1	–	0.08	73.4	log Pe [4]: -5.42; IC50 (Escherichia coli [5]): 940 nM
OC[C@H]1O[C@H](Oc2ccc3ccccc3c2)[C@@H](O)[C@@H](O)[C@@H]1O	–	2.72	70.8	–
O=C(O)c1cccc(-c2ccc(O[C@H]3O[C@H](CO)[C@@H](O)[C@H](O)[C@@H]3O)cc2)c1	–	2.21	70.9	–
CN1CCN(C(=O)c2cccc(-c3ccc(O[C@H]4O[C@H](CO)[C@@H](O)[C@H](O)[C@@H]4O)cc3)c2)CC1	4	–	–	–
CC(=O)Nc1cccc(-c2ccc(O[C@H]3O[C@H](CO)[C@@H](O)[C@H](O)[C@@H]3O)cc2)c1	–	1.14	72.3	–
OC[C@H]1O[C@H](Oc2ccc(-c3cccc4cnccc34)cc2)[C@@H](O)[C@@H](O)[C@@H]1O	0.25	–	–	–
OC[C@H]1O[C@H](Oc2ccc(-c3cccc(C(F)(F)F)c3)cc2)[C@@H](O)[C@@H](O)[C@@H]1O	–	1.56	68.3	–
COC(=O)c1cc(-c2ccc(O[C@H]3O[C@H](CO)[C@@H](O)[C@H](O)[C@@H]3O)cc2)ccn1	0.5	–	73.7	–
O=C(Nc1cccnc1)c1cccc(-c2ccc(O[C@H]3O[C@H](CO)[C@@H](O)[C@H](O)[C@@H]3O)cc2)c1	0.37	–	72.5	–
